“Also recorded” adds a separate entry of the source. Where two headings read alike, the source gives them in different places.
How the values were obtained:
[1] = system: K-562; assay: NCI single dose; type: cell-based; settings: Homo sapiens, K562, read-out: percent growth inhibition
In short: (§1)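 This was the NCI primary screen: test compound at one concentration of 10 μM against the 60-cell-line human cancer panel, covering leukemia, NSCLC, melanoma, colon, CNS, ovarian, renal, prostate and breast lines. The read-out was percent growth inhibition for each cell line. Compounds meeting the threshold went on to the five-dose screen.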

[2] = system: HCT-116; assay: NCI five-dose screen, colon cancer; type: cell-based; settings: Homo sapiens; for GI50: HCT-116
In short: (§2)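 This was the NCI five-dose screen on the 60-cell-line human cancer panel, covering nine tumour types. It was given to compounds that met the single-dose criteria. GI50 is the concentration giving 50% growth inhibition, TGI the concentration giving 100% growth inhibition, and LC50 the concentration giving 50% lethality. MG-MID is the mean over all cell lines tested.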

[3] = system: HL-60 (TB); assay: cells; settings: Homo sapiens; for GI50: HL-60
[4] = system: KM12; assay: NCI five-dose screen, colon cancer; type: cell-based; settings: Homo sapiens; for GI50: KM12
In short: as §2

[5] = system: RPMI-8226; assay: NCI five-dose screen, leukemia; type: cell-based; settings: Homo sapiens; for GI50: RPMI-8226
In short: as §2

[6] = system: SR; assay: NCI five-dose screen, leukemia; type: cell-based; settings: Homo sapiens
In short: as §2

[7] = system: K-562; assay: NCI five-dose screen, leukemia; type: cell-based; settings: Homo sapiens, K562
In short: as §2

[8] = system: topoisomerase II (topoII); assay: Gene expression by real time PCR in HepG2; type: cell-based; settings: HepG2, approximate value in text
[9] = system: p38 mitogen-activated protein kinase (MAPK); assay: MAPK concentration in HepG2 cells, sandwich ELISA; type: cell-based; settings: HepG2, IC50 concentrations, 8 hours, ELISA (Fig. 5C)
In short: (§3)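 HepG2 cells were treated with test compound, with doxorubicin as reference. Cellular p38 MAPK and Topo II protein concentrations were then measured with commercial sandwich ELISA kits. Each compound had three wells, and the experiment was run twice. Values are mean ± SEM, with significance tested against untreated cells.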

[10] = system: HCC-2998; assay: NCI single dose; type: cell-based; settings: Homo sapiens, HCC 2998, read-out: percent growth inhibition
In short: as §1

[11] = system: cyclin-dependent kinase 1 (cdk1); assay: Gene expression by real time PCR in HepG2; type: cell-based; settings: HepG2, approximate value in text
[12] = system: HCT-15; assay: NCI single dose; type: cell-based; settings: Homo sapiens, HCT-15, read-out: percent growth inhibition
In short: as §1

[13] = system: COLO 205; assay: NCI five-dose screen, colon cancer; type: cell-based; settings: Homo sapiens; for GI50: COLO 205; for CC50: COLO 205, read-out: LC50
In short: as §2

[14] = system: SR; assay: NCI single dose; type: cell-based; settings: Homo sapiens, read-out: percent growth inhibition
In short: as §1

[15] = system: CCRF-CEM; assay: NCI five-dose screen, leukemia; type: cell-based; settings: Homo sapiens
In short: as §2

[16] = system: HCT-15; assay: NCI five-dose screen, colon cancer; type: cell-based; settings: Homo sapiens; for GI50: HCT-15
In short: as §2

[17] = system: HCT-116; assay: NCI single dose; type: cell-based; settings: Homo sapiens, HCT-116, read-out: percent growth inhibition
In short: as §1

[18] = system: CCRF-CEM; assay: NCI single dose; type: cell-based; settings: Homo sapiens, read-out: percent growth inhibition
In short: as §1

[19] = system: 60 cancer cell lines; assay: NCI single dose; type: cell-based, human; settings: for GI% values, range over cell lines: 10 μM, range over the leukemia and colon cancer cell lines of Table 2; for inhibition at 10 µM: Homo sapiens, read-out: Mean percent growth inhibition (MPGI)
In short: as §1

[20] = system: cleaved caspase-3; assay: Active cleaved caspase 3 activity in HepG2 cells; type: cell-based; settings: for effect on activity of cleaved active caspase 3: HepG2 (Fig. 5B)
[21] = system: HCC-2998; assay: NCI five-dose screen, colon cancer; type: cell-based; settings: Homo sapiens; for GI50: HCC 2998; for CC50: HCC 2998, read-out: LC50
In short: as §2

[22] = system: topoisomerase II (Topo II); assay: Topo II concentration in HepG2 cells, sandwich ELISA; type: cell-based; settings: HepG2, IC50 concentrations, 8 hours, ELISA (Fig. 5A)
In short: as §3

[23] = system: KM12; assay: NCI single dose; type: cell-based; settings: Homo sapiens, KM12, read-out: percent growth inhibition
In short: as §1

[24] = system: MOLT-4; assay: NCI single dose; type: cell-based; settings: Homo sapiens, MOLT-4, read-out: percent growth inhibition
In short: as §1

[25] = system: SW-620; assay: NCI five-dose screen, colon cancer; type: cell-based; settings: Homo sapiens; for GI50: SW-620
In short: as §2

[26] = system: HT29; assay: NCI five-dose screen, colon cancer; type: cell-based; settings: Homo sapiens, HT-29
In short: as §2

[27] = system: MOLT-4; assay: NCI five-dose screen, leukemia; type: cell-based; settings: Homo sapiens
In short: as §2

[28] = system: HT29; assay: NCI single dose; type: cell-based; settings: Homo sapiens, HT-29, read-out: percent growth inhibition
In short: as §1

[29] = Cytotoxicity in normal cells; type: cell-based, human; settings: human, WI-38 normal fibroblasts
In short: (§4)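 Normal human WI-38 fibroblasts were exposed to a concentration series of test compound, with doxorubicin as positive control and three wells per concentration. IC50 came from dose–response curves averaged over two parallel experiments and is given as mean ± SEM versus untreated cells. Selectivity index = WI-38 IC50 / median GI50 from the NCI cancer panel.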

[30] = system: human normal fibroblasts (WI-38); assay: Cytotoxicity in normal cells; type: cell-based; settings: SI = WI-38 IC50/median GI50
In short: as §4

[31] = system: panel of 60 cell lines; assay: NCI five-dose screen, whole panel; type: cell-based; settings: Homo sapiens; for CC50: read-out: Median LC50 (MG-MID)
In short: as §2

[32] = system: p53; assay: Gene expression by real time PCR in HepG2; type: cell-based; settings: Homo sapiens, HepG2, 8 h, read-out: p53 expression, fold induction from untreated cells
In short: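 HepG2 cells treated with test compound; p53 transcript measured within a panel that also covered cdk1, caspase 3, topoII and txnrd1, and expressed relative to untreated cells. Values given as mean ± SEM of two independent experiments, with significance set at p < 0.05 versus untreated cells.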

[33] = system: SW-620; assay: NCI single dose; type: cell-based; settings: Homo sapiens, SW-620, read-out: percent growth inhibition
In short: as §1

Work on `COc1cc(-c2ccc(-c3ccc(C(=N)N)nc3)s2)cc(OC)c1OC.Cl` [Compound 4c, 5-[5-(3,4,5-Trimethoxyphenyl)thiophen-2-yl]picolinamidine hydrochloride salt] yielded an inhibition at 10 µM [1] of 94.4%, a GI50 [2] of 1.47 µM and a CC50 ([2]; HCT-116, read-out: LC50) of 5.6 µM. The GI50 [3] was 1.87 µM, the CC50 ([3]; HL-60, read-out: LC50) was 9.44 µM and the GI50 [4] was 2.78 µM. The GI50 [5] was 1.67 µM, the CC50 ([5]; RPMI-8226, read-out: LC50) was 9.4 µM and the GI50 [6] was 2.48 µM. The GI50 [7] was 1.39 µM, the “magnitude of downregulation of topoII expression” value [8] was roughly 70% and the “effect on concentration of MAPK protein” value [9] was “significant reduction”. For the same molecule, the inhibition at 10 µM [10] was 87.9%, the “magnitude of downregulation of cdk1 expression” value [11] was roughly 70% and the inhibition at 10 µM [12] was 78.6%. It also gave a GI50 [13] of 1.6 µM, a CC50 [13] of 6.66 µM and an inhibition at 10 µM [14] of 93.7%. It also gave a GI50 [15] of 2.49 µM, a GI50 [16] of 2.18 µM and an inhibition at 10 µM [17] of 99%. The inhibition at 10 µM [18] was 89.1%, the “GI% values, range over cell lines” value [19] was 50.93 to 99.05% and the inhibition at 10 µM [19] was 52.6%. For the same molecule, the “effect on activity of cleaved active caspase 3” value [20] was “devoid of any effect”, the “increase in cleaved caspase 3 enzyme activity” value ([20]; HepG2, did not achieve statistical significance (Fig. 5B)) was roughly 60% and the GI50 [21] was 2 µM. For the same molecule, the CC50 [21] was 7.61 µM, the “effect on concentration of Topo II protein” value (“effect … of Topo II protein” for short) [22] was “significant reduction; also recorded: significantly downregulate” and the inhibition at 10 µM [23] was 50.9%. For the same molecule, the inhibition at 10 µM [24] was 76.2%, the GI50 [25] was 2.09 µM and the GI50 [26] was 1.37 µM. For the same molecule, the GI50 [27] was 2.53 µM, the inhibition at 10 µM [28] was 85.8% and the IC50 at 48 h [29] was 51.3 ± 9 µM. The “selectivity index (SI)” value [30] was 21.5, the GI50 ([31]; read-out: GI50, range over cell lines) was 1.37 to 2.78 µM and the GI50 ([31]; read-out: Median GI50 (MG-MID)) was 2.39 µM. For the same molecule, the CC50 [31] was 19.5 µM, the fold induction at 0.1 µM [32] was 1.18 ± 0.1 and the inhibition at 10 µM [33] was 70.8%.
In the case of `COc1ccc(-c2ccc(-c3ccc(C(=N)N)nc3)s2)cc1Cl.Cl` [Compound 4b, 5-[5-(3-Chloro-4-methoxyphenyl)thiophen-2-yl]picolinamidine hydrochloride salt], the GI50 [2] is reported as 1.82 µM, the GI50 [3] is reported as 1.66 µM and the GI50 [4] is reported as 1.81 µM. For the same molecule, the GI50 [5] was 2.25 µM, the GI50 [6] was 0.58 µM and the GI50 [7] was 0.9 µM. For the same molecule, the “magnitude of downregulation of topoII expression” value [8] was roughly 50%, the “effect on concentration of MAPK protein” value [9] was “significant reduction” and the “magnitude of downregulation of cdk1 expression” value [11] was roughly 50%. It also gave a GI50 [13] of 1.94 µM, a GI50 [15] of 1.18 µM and a GI50 [16] of 1.57 µM. The “GI% values, range over cell lines” value [19] was −7.17 to −86.03%, the inhibition at 10 µM [19] was -19.9% and the “effect on activity of cleaved active caspase 3” value [20] was “devoid of any effect”. For the same molecule, the GI50 [21] was 1.86 µM, the “effect … of Topo II protein” value [22] was “significant reduction; also recorded: significantly downregulate” and the GI50 [25] was 1.79 µM. For the same molecule, the GI50 [26] was 1.35 µM, the GI50 [27] was 1.72 µM and the inhibition at 10 µM [28] was 97.5%. The IC50 at 48 h [29] was 23.7 ± 2.5 µM, the “selectivity index (SI)” value [30] was 13.7 and the GI50 ([31]; read-out: Median GI50 (MG-MID)) was 1.73 µM. The CC50 [31] was 8.31 µM and the fold induction at 0.1 µM [32] was 1.03 ± 0.08.
For `COc1cccc2c1C(=O)c1c(O)c3c(c(O)c1C2=O)C[C@@](O)(C(=O)CO)C[C@@H]3O[C@H]1C[C@H](N)[C@H](O)[C@H](C)O1` [Dox, Doxorubicin, reference compound], the “effect … of Topo II protein” value [22] was “significantly downregulate”, the IC50 at 48 h [29] was 2.9 ± 0.8 µM and the fold induction at 0.1 µM [32] was 3.14 ± 0.81.
Work on `COc1ccc(-c2ccc(-c3ccc(C(=N)N)nc3)s2)cc1.Cl` [Compound 4a, 5-[5-(4-Methoxyphenyl)thiophen-2-yl]picolinamidine hydrochloride salt] yielded a GI50 [2] of 1.62 µM, a GI50 [3] of 1.78 µM and a GI50 [4] of 1.81 µM. For the same molecule, the CC50 ([4]; KM12, read-out: LC50) was 6.03 µM, the GI50 [5] was 2.13 µM and the GI50 [6] was 0.34 µM. For the same molecule, the GI50 [7] was 1.09 µM, the GI50 [13] was 1.89 µM and the CC50 [13] was 8.13 µM. The inhibition at 10 µM [14] was 99.7%, the GI50 [15] was 1.43 µM and the GI50 [16] was 1.27 µM. For the same molecule, the CC50 ([16]; HCT-15, read-out: LC50) was 5.71 µM, the “GI% values, range over cell lines” value [19] was −7.17 to −86.03% and the inhibition at 10 µM [19] was -28.8%. It also gave a GI50 [21] of 1.82 µM, a CC50 [21] of 6.38 µM and a GI50 [25] of 0.43 µM. The CC50 ([25]; SW-620, read-out: LC50) was 4.98 µM, the GI50 [26] was 0.88 µM and the GI50 [27] was 1.9 µM. For the same molecule, the IC50 at 48 h [29] was 21.1 ± 3.1 µM, the “selectivity index (SI)” value [30] was 13.0 and the GI50 ([31]; read-out: Median GI50 (MG-MID)) was 1.62 µM. It also gave a CC50 [31] of 8.12 µM and a fold induction at 0.1 µM [32] of 1.19 ± 0.43.
